# Test results published in ChEMBL document CHEMBL1275433 (Antimicrob Agents Chemother, 2008).
# pIC50: −log10 of the molar value.
# Legend:
# [1] = target: DNA gyrase subunit A/DNA gyrase subunit B (Mycobacterium tuberculosis (strain ATCC 25618 / H37Rv), UniProt P9WG45+P9WG47); assay: Inhibition of Mycobacterium tuberculosis DNA gyrase GyrA/GyrB; format: protein-complex assay
# Method in brief: (§1)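 Enzyme unit: protein needed for 50% supercoiling of 0.4 μg relaxed pBR322 DNA in 1 h at 37°C. Wild-type and mutant enzymes assayed in parallel on the same day under identical conditions. Repeated two to four times; representative values reported.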
# [2] = target: DNA gyrase (Escherichia coli, UniProt P0AES4+P0AES6); assay: Inhibition of Escherichia coli DNA gyrase GyrA/GyrB; format: protein-complex assay; method in brief: as §1
# [3] = target: DNA gyrase subunit A/DNA gyrase subunit B (Mycobacterium tuberculosis (strain ATCC 25618 / H37Rv)) (UniProt P9WG45+P9WG47)
# [4] = test system: Escherichia coli; assay: Antimicrobial activity against Escherichia coli harboring DNA gyrase GyrA QRDR; format: functional, organism-based
# [5] = test system: Salmonella typhimurium; assay: Antimicrobial activity against Salmonella enterica Typhimurium harboring DNA gyrase GyrA QRDR; format: functional, Salmonella enterica subsp. enterica serovar Typhimurium
# [6] = test system: Haemophilus influenzae; assay: Antimicrobial activity against Haemophilus influenzae harboring DNA gyrase GyrA QRDR; format: functional
# [7] = test system: Pseudomonas aeruginosa; assay: Antimicrobial activity against Pseudomonas aeruginosa harboring DNA gyrase GyrA QRDR; format: functional, organism-based
# [8] = test system: Klebsiella oxytoca; assay: Antimicrobial activity against Klebsiella oxytoca harboring DNA gyrase GyrA QRDR; format: functional
# [9] = test system: Methylovorus; assay: Antimicrobial activity against Methylovorus sp. harboring DNA gyrase GyrA QRDR; format: functional
# [10] = test system: Neisseria gonorrhoeae; assay: Antimicrobial activity against Neisseria gonorrhoeae harboring DNA gyrase GyrA QRDR; format: functional
# [11] = test system: Helicobacter pylori; assay: Antimicrobial activity against Helicobacter pylori 1 harboring DNA gyrase GyrA QRDR; format: functional
# [12] = test system: Helicobacter pylori; assay: Antimicrobial activity against Helicobacter pylori 2 harboring DNA gyrase GyrA QRDR; format: functional
# [13] = test system: Ehrlichia chaffeensis; assay: Antimicrobial activity against Ehrlichia chaffeensis harboring DNA gyrase GyrA QRDR; format: functional
# [14] = test system: Bacteroides fragilis; assay: Antimicrobial activity against Bacteroides fragilis harboring DNA gyrase GyrA QRDR; format: functional
# [15] = test system: Borrelia burgdorferi; assay: Antimicrobial activity against Borrelia burgdorferi harboring DNA gyrase GyrA QRDR; format: functional; details: Borreliella burgdorferi
# [16] = test system: Staphylococcus aureus; assay: Antimicrobial activity against Staphylococcus aureus harboring DNA gyrase GyrA QRDR; format: functional, organism-based
# [17] = test system: Enterococcus faecalis; assay: Antimicrobial activity against Enterococcus faecalis harboring DNA gyrase GyrA QRDR; format: functional
# [18] = test system: Streptococcus pneumoniae; assay: Antimicrobial activity against Streptococcus pneumoniae harboring DNA gyrase GyrA QRDR; format: functional, organism-based
# [19] = test system: Mycolicibacterium smegmatis; assay: Antimicrobial activity against Mycobacterium smegmatis harboring DNA gyrase GyrA QRDR; format: functional, organism-based
# [20] = test system: Mycolicibacterium fortuitum; assay: Antimicrobial activity against Mycobacterium fortuitum harboring DNA gyrase GyrA QRDR; format: functional, organism-based
# [21] = test system: Bacillus subtilis; assay: Antimicrobial activity against Bacillus subtilis harboring DNA gyrase GyrA QRDR; format: functional
# [22] = test system: Escherichia coli; assay: Antimicrobial activity against Escherichia coli harboring DNA gyrase GyrB QRDR; format: functional, organism-based
# [23] = test system: Salmonella typhimurium; assay: Antimicrobial activity against Salmonella enterica Typhimurium harboring DNA gyrase GyrB QRDR; format: functional, Salmonella enterica subsp. enterica serovar Typhimurium
# [24] = test system: Haemophilus influenzae; assay: Antimicrobial activity against Haemophilus influenzae harboring DNA gyrase GyrB QRDR; format: functional
# [25] = test system: Pseudomonas aeruginosa; assay: Antimicrobial activity against Pseudomonas aeruginosa harboring DNA gyrase GyrB QRDR; format: functional, organism-based
# [26] = test system: Klebsiella oxytoca; assay: Antimicrobial activity against Klebsiella oxytoca harboring DNA gyrase GyrB QRDR; format: functional
# [27] = test system: Methylovorus; assay: Antimicrobial activity against Methylovorus sp. harboring DNA gyrase GyrB QRDR; format: functional
# [28] = test system: Neisseria gonorrhoeae; assay: Antimicrobial activity against Neisseria gonorrhoeae harboring DNA gyrase GyrB QRDR; format: functional
# [29] = test system: Helicobacter pylori; assay: Antimicrobial activity against Helicobacter pylori harboring DNA gyrase GyrB QRDR; format: functional
# [30] = test system: Ehrlichia chaffeensis; assay: Antimicrobial activity against Ehrlichia chaffeensis harboring DNA gyrase GyrB QRDR; format: functional
# [31] = test system: Bacteroides fragilis; assay: Antimicrobial activity against Bacteroides fragilis harboring DNA gyrase GyrB QRDR; format: functional
# [32] = test system: Borrelia burgdorferi; assay: Antimicrobial activity against Borrelia burgdorferi harboring DNA gyrase GyrB QRDR; format: functional; details: Borreliella burgdorferi
# [33] = test system: Staphylococcus aureus; assay: Antimicrobial activity against Staphylococcus aureus harboring DNA gyrase GyrB QRDR; format: functional, organism-based
# [34] = test system: Enterococcus faecalis; assay: Antimicrobial activity against Enterococcus faecalis harboring DNA gyrase GyrB QRDR; format: functional
# [35] = test system: Streptococcus pneumoniae; assay: Antimicrobial activity against Streptococcus pneumoniae harboring DNA gyrase GyrB QRDR; format: functional, organism-based
# [36] = test system: Mycolicibacterium smegmatis; assay: Antimicrobial activity against Mycobacterium smegmatis harboring DNA gyrase GyrB QRDR; format: functional, organism-based
# [37] = test system: Mycolicibacterium fortuitum; assay: Antimicrobial activity against Mycobacterium fortuitum harboring DNA gyrase GyrB QRDR; format: functional, organism-based
# [38] = test system: Bacillus subtilis; assay: Antimicrobial activity against Bacillus subtilis harboring DNA gyrase GyrB QRDR; format: functional
# [39] = target: DNA gyrase (Escherichia coli) (UniProt P0AES6+P0AES4)
# DNA gyrase subunit A/DNA gyrase subunit B, sequence (P9WG45 whole entry): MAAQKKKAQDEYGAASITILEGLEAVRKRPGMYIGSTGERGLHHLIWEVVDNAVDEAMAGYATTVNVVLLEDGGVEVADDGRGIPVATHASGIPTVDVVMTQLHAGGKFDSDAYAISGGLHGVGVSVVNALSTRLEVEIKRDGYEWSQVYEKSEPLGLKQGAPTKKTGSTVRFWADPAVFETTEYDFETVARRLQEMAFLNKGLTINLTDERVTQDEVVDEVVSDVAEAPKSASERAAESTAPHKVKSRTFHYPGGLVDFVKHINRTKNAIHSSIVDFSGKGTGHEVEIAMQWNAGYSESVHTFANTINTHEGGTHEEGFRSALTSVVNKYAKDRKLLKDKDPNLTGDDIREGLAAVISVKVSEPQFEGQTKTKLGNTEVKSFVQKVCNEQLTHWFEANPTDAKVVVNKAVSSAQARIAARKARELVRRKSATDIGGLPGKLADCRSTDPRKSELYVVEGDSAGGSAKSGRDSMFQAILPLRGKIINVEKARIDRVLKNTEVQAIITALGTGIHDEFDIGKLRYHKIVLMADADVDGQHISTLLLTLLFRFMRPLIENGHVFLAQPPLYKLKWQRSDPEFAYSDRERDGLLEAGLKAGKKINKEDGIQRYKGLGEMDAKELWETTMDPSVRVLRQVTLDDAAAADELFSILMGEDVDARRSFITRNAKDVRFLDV
# DNA gyrase subunit A/DNA gyrase subunit B, sequence (P9WG47 whole entry): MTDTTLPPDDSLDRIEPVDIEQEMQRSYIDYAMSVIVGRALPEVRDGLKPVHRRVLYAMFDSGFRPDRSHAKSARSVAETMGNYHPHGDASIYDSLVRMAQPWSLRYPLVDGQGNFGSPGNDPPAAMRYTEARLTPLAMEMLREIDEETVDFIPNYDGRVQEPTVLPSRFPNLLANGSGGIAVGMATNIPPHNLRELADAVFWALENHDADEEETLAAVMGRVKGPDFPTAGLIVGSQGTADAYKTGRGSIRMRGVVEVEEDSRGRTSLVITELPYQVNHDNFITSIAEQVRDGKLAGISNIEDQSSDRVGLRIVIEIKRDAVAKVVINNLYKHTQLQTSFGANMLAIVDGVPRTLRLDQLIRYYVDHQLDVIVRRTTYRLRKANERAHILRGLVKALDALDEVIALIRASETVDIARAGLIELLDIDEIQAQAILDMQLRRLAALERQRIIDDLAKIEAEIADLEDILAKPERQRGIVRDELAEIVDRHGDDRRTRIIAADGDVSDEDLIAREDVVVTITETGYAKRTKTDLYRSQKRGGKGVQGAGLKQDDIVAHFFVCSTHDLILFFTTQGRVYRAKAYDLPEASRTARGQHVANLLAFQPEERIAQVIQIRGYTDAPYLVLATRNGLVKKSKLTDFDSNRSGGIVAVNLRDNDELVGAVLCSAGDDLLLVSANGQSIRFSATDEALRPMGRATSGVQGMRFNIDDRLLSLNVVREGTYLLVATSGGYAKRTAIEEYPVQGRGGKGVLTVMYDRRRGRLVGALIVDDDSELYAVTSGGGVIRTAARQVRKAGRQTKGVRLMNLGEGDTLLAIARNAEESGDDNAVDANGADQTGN
structure (smiles),measurement,setting,value
CCn1cc(C(=O)O)c(=O)c2cc(F)c(N3CCNCC3)nc21 [ENOXACIN],pIC50,[1],3.81
same,pIC50,[2],4.85
COc1c(N2C[C@@H]3CCCN[C@@H]3C2)c(F)cc2c(=O)c(C(=O)O)cn(C3CC3)c12 [MOXIFLOXACIN],CC25,[3],2 µM
CCn1cc(C(=O)O)c(=O)c2ccc(C)nc21 [NALIDIXIC ACID],pIC50,[1],2.32
CC1COc2c(N3CCN(C)CC3)c(F)cc3c(=O)c(C(=O)O)cn1c23 (centres undefined) [OFLOXACIN],pIC50,[1],4.55
same,IC50,[4],0.3 µg/mL
same,MIC50,[4],0.01 µg/mL
same,MIC50,[5],0.01 µg/mL
same,MIC50,[6],0.01 µg/mL
same,IC50,[7],0.5 µg/mL
same,MIC50,[7],0.25 µg/mL
same,MIC50,[8],0.01 µg/mL
same,MIC50,[9],0.8 µg/mL
same,MIC50,[10],0.008 µg/mL
same,MIC50,[11],0.06 µg/mL
same,MIC50,[12],0.25 µg/mL
same,MIC50,[13],16 µg/mL
same,MIC50,[14],4 µg/mL
same,MIC50,[15],8 µg/mL
same,IC50,[16],10 µg/mL
same,MIC50,[16],0.5 µg/mL
same,MIC50,[17],1 µg/mL
same,IC50,[18],40 µg/mL
same,MIC50,[18],1 µg/mL
same,IC50,[19],10 µg/mL
same,MIC50,[19],1 µg/mL
same,IC50,[20],1 µg/mL
same,MIC50,[20],0.06 µg/mL
same,MIC50,[21],0.12 µg/mL
same,IC50,[22],0.3 µg/mL
same,MIC50,[22],0.01 µg/mL
same,MIC50,[23],0.01 µg/mL
same,MIC50,[24],0.012 µg/mL
same,IC50,[25],0.5 µg/mL
same,MIC50,[25],0.25 µg/mL
same,MIC50,[26],0.01 µg/mL
same,MIC50,[27],0.8 µg/mL
same,MIC50,[28],0.008 µg/mL
same,MIC50,[29],0.25 µg/mL
same,MIC50,[30],16 µg/mL
same,MIC50,[31],4 µg/mL
same,MIC50,[32],8 µg/mL
same,IC50,[33],10 µg/mL
same,MIC50,[33],0.5 µg/mL
same,MIC50,[34],1 µg/mL
same,IC50,[35],40 µg/mL
same,MIC50,[35],1 µg/mL
same,IC50,[36],10 µg/mL
same,MIC50,[36],1 µg/mL
same,IC50,[37],1 µg/mL
same,MIC50,[37],0.06 µg/mL
same,MIC50,[38],0.12 µg/mL
same,CC25,[3],7 µM
same,CC25,[39],0.2 µM
